ADAM17 inh – ADAM17 inhibitors, primary screen, biochemical, QFRET; Disintegrin and metalloproteinase domain-containing protein 17 (Homo sapiens), P78536; recombinant ADAM17, EDANS/DABCYL FRET peptide cleavage; inhibition, % at 6.95 µM; actives 0.83% (n = 370,000); AID 720648, 2013;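 active = inhibition above the mean of compounds lying between control limits plus 3 SD, set per campaign, cut at about 8.5% in these data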
Arrestin-AP2 inh – inhibitors of beta-arrestin/AP2 binding, primary screen, biochemical, GPCR trafficking, flow cytometry. inhibition, % at 10 µM. AID 504490, 2011. FITC-arrestin peptide / GST-AP2 beads; AP2 beta2 appendage carries R879A mutation. actives 0.31% (n = 340,000). beta-arrestin 1 C-terminal peptide binding to AP2 beta2-adaptin appendage (human);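 active = inhibition above a set limit, near 3 SD of compounds lacking own fluorescence, cut at about 54% in these data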
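System: GST-tagged AP2 beta2-adaptin appendage (R879A) on 4 µm glutathione beads / Reagent: FITC-arrestin peptide, 50 nM / Detection: HyperCyt-sampled flow cytometry, FL1 channel, ex 488/em 535 nm / Timing: 12 min plus 1 h, RT / Buffer or medium: PBS plus Tween 20 (0.05%) and BSA (0.1%)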
CaV13 ICDI inh – Primary screen for inhibitors of IQ motif and Ca2+-dependent inactivation inhibitor domain binding in CACNA1D, Förster resonance energy transfer in living cells, …; HEK cells, CFP/YFP FRET ICDI-IQ, plate reader, 10 min; percent FRET-ratio fall versus neutral wells; inhibition, % at 12.3 µM; actives 0.098% (n = 340,000);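 active = mean replicate inhibition of at least 30% and at least 1% of replicates passing that level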
FAS-TE inh – FAS thioesterase domain inhibitors, primary screen, biochemical, fluorescence intensity, uHTS. recombinant FAS-TE, OMFH fluorogenic substrate, fluorescence endpoint. AID 602261, 2012. actives 0.67% (n = 360,000). inhibition, % at 15 µM;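 active = compounds whose normalised, plate-corrected inhibition of enzyme fluorescence in the single-dose primary screen is 50% or more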
ADAM10 inh – human ADAM10 inhibitors, primary screen, biochemical, QFRET, HTS | recombinant ADAM10, EDANS/DABCYL FRET peptide cleavage, 3 h | Disintegrin and metalloproteinase domain-containing protein 10 (Homo sapiens), O14672 | actives 0.62% (n = 370,000) | AID 720582, 2013 | inhibition, % at 7 µM;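 active = inhibition above a per-campaign cutoff equal to the mean of compounds falling between control-based bounds plus 3 SD, cut at about 20% in these data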
CendR NRP1 mod – modulators of CendR peptide binding to NRP-1, primary screen, biochemical, fluorescence polarization, uHTS. AID 602438, 2012. inhibition, % at 25 µM. FAM-RPARPAR peptide binding to NRP-1. actives 0.85% (n = 360,000);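 active = inhibition or corrected inhibition above about 18%, plus a signal ratio from 0.5 to 1.5, limit read from the data, passing the limit was not always enough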
Arr AP2 CP1 – inhibitors of arrestin peptide binding to AP2, confirmation, biochemical, cherry pick 1, flow cytometry beads. shares compounds with Arrestin-AP2 inh. GST-AP2 beads, FITC arrestin peptide binding; GST-fused beta2-adaptin appendage, R879A mutant. inhibition, % at 10 µM. actives 2% (n = 1,300);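 active = inhibition above a set limit, roughly 3 SD of non-fluorescent compound noise, cut at about 38% in these data; inactive = inhibition at or below that limit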;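 note: loss of bead fluorescence from 50 nM FITC arrestin peptide bound to appendage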
Target sequence (P63010 whole entry, looked up, the tested form may be a part, one chain of several): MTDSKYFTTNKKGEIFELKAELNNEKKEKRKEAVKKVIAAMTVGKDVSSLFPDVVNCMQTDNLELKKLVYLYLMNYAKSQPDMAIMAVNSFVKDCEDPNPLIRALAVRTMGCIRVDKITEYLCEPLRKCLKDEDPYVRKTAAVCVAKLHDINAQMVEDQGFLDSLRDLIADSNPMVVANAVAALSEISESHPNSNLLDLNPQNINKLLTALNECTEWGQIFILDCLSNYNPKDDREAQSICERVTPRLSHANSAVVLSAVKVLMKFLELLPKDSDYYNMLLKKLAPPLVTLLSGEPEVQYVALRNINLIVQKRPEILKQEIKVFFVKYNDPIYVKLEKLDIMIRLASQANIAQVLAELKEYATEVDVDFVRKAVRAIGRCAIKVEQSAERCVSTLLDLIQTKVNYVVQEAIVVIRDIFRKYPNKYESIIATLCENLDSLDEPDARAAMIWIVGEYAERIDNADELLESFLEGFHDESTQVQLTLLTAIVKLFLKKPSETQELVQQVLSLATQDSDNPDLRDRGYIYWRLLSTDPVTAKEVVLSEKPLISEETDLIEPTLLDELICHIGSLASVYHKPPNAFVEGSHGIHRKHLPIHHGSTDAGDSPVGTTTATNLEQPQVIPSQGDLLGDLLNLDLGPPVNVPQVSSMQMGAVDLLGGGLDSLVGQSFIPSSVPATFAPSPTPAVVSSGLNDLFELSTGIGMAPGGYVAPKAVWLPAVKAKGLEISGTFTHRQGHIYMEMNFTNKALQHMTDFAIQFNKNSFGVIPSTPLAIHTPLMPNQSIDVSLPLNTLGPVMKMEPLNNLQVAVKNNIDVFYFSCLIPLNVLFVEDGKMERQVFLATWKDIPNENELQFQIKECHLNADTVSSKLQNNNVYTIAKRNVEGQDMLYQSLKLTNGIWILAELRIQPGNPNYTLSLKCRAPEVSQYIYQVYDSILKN
GST-FITC bead – GST-fluorescein capture on glutathione beads, confirmation, artefact control for arrestin-AP2 inhibitor project, biochemical, cherry pick 1, flow cytometry | shares compounds with Arrestin-AP2 inh | GST-fluorescein binding to GSH beads, fluorescence, counter-screen | inhibition, % at 10 µM | actives 2% (n = 1,300);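 active = inhibition above 50%, about 3 SD of the inhibition seen with non-fluorescent compounds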;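 note: fluorescein maleimide labelled GST captured on 4 micron glutathione beads; higher means more loss of bead fluorescence from quenching or blocked binding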
Numbers stand for hits; i = inactive; nt = not tested or not shown. In the library only some 2.9% were active in any assay of this set; here they are far more common.

SMILES | ADAM17 inh | Arrestin-AP2 inh | CaV13 ICDI inh | FAS-TE inh | ADAM10 inh | CendR NRP1 mod | Arr AP2 CP1 | GST-FITC bead
COc1ccc(OC)c(NC(=O)COC(=O)c2cc3c(s2)CCC3)c1 | i | 80 | i | i | i | i | i | i
COC(=O)[C@H](C(C)C)N(CCCc1cn(CC2CCCCC2)nn1)S(=O)(=O)c1ccccc1Br | i | nt | nt | nt | i | nt | nt | nt
Cn1cc(Cc2ccc(C(=O)N3CCN(Cc4ccccc4)CC3)cn2)c2ccccc21 | i | nt | i | i | i | i | nt | nt
Cc1ccc(CN2C(=O)CCC2C(=O)NCc2ccco2)cc1 (stereo not given) | i | 92 | nt | i | i | i | i | i
COC(=O)C1=C(C(=O)OC)[C@@H]2N(Cc3ccccc3)c3ccccc3[C@@]23C[C@@H](C(=O)OC)N(C(=O)c2cccs2)C3=N1 | i | nt | i | i | i | i | nt | nt
CCc1ccc(NC(=O)C(=O)NNC(=O)c2cccc(OC)c2)cc1 | i | i | i | i | i | i | nt | nt
CSc1ccccc1NC(=O)C1(C)CCN1C(=O)Cc1ccc(-c2ccccc2)cc1 (stereo not given) | i | nt | i | i | i | i | nt | nt
COC(=O)[C@]12C[C@H](CC(=O)NCCCN3CCCC3=O)C(=O)N(Cc3ccc(Cl)cc3Cl)C1=C[C@H](C(C)(C)C)O[C@@H]2C | i | nt | nt | nt | i | nt | nt | nt
CCn1c(=O)n(CC)c2cc(N3CCCC3)c(NC(=O)c3ccccc3)cc21 | i | i | i | i | i | i | i | i
CCOc1ccc2nc(N/C(N)=N/C(=S)Nc3ccc(C)c(C)c3)nc(C)c2c1 | i | i | i | i | i | i | nt | nt
CCCC(=O)N(Cc1cc(=O)[nH]c2ccccc12)c1ccccc1C | i | 61 | i | i | i | i | i | i
O=C(Cn1nc(Cl)nc1Cl)c1ccccc1 | i | 55 | i | i | i | i | i | i
CCOC(=O)C1=C(COC(=O)Cc2c(F)cccc2Cl)NC(=O)NC1C (stereo not given) | i | i | i | i | i | i | i | i
CCOC(=O)[C@@]12CCCC3=C1N(CCC3)C(=O)[C@H]2CC(=O)NCc1ccc(OC)c(OC)c1 | i | nt | nt | nt | i | nt | nt | nt
N#Cc1cccc(-n2nnnc2-c2ccc3c(c2)OCO3)c1 | i | 69.7 | i | i | i | i | i | i
COc1ccc(NC(=O)CN(C)C(=O)C(NC(=O)c2ccco2)C(C)C)cc1 (stereo not given) | i | 61 | i | i | i | i | i | i
CCOc1cc(NC(=S)NCCCN2CCOCC2)c(OCC)cc1NC(=O)c1ccc(C)cc1 | i | 58 | i | i | i | i | i | i
CCCCCCCCSc1n[nH]c(N)n1 | i | i | i | i | i | i | nt | nt
Nc1[nH]c2ccccc2c1C(=O)NC1CC1 | i | nt | nt | nt | i | nt | nt | nt
O=C(O)c1cc2nc(-c3ccccc3)cc(C(F)(F)F)n2n1 | i | i | i | i | i | i | nt | nt
COc1ccc(OC)c(S(=O)(=O)Nc2cccc(-c3ccc(N4CCCCCC4)nn3)c2)c1 | i | 60 | i | i | i | i | i | i
COc1ccc(-c2nnn(CC(=O)Nc3ccc4c(c3)OCCO4)n2)cc1OC | nt | 60.4 | nt | i | nt | i | i | i
Cc1ccc(CNc2nc3cc(-c4ccccc4)sc3c(=O)n2C)c(C)c1 | i | nt | i | i | i | i | nt | nt
Cc1cc(C(=O)CCl)c(C)n1-c1cccc([N+](=O)[O-])c1 | i | 62.2 | i | i | i | i | i | i

High-throughput results deposited in PubChem by several laboratories.
